Source: PubChem BioAssay
FXIa inh 1536: human FXIa protease inhibitors, primary screen, biochemical, 1536-well; Coagulation factor XI (Homo sapiens), P03951; purified FXIa, Boc-Glu-Ala-Arg-AMC fluorogenic substrate; inhibition, % at 5 µM; 0.14% of 220,000 active;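 active means inhibition of at least 40%; inactive means inhibition below 40%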;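 further: fluorescence of freed AMC excited at 355 nm; 0% = enzyme without compound and 100% = no enzyme blank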
Target sequence (P03951 19-387 limits assumed): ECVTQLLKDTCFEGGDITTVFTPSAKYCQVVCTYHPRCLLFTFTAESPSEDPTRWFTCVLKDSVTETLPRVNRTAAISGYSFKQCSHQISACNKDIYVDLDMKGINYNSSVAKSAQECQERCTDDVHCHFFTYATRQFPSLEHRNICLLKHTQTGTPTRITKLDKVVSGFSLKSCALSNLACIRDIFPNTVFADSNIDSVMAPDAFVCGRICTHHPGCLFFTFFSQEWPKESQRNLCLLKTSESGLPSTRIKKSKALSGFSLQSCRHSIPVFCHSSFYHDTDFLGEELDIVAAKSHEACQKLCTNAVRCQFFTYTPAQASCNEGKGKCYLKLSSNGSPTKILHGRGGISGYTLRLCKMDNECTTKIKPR
Target sequence (P03951 388-625 limits assumed): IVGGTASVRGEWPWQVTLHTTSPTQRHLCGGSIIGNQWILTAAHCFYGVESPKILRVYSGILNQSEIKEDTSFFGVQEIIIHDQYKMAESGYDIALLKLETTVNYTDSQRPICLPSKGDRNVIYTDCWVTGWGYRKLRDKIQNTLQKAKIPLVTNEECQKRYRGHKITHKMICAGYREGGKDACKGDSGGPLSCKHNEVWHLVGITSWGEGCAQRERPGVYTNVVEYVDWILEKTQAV
hK5 inh: human KLK5 protease inhibitors, primary screen, biochemical, 1536-well. 0.59% of 210,000 active. inhibition, % at 5 µM. Kallikrein-5 (Homo sapiens), Q9Y337. recombinant hK5, fluorogenic AMC substrate cleavage. AID 873, 2007;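 active means inhibition of 40% or more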;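 further: 0% = enzyme controls without compound and 100% = no-enzyme blanks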
FXIIa inh 1536: human FXIIa protease inhibitors, primary screen, biochemical, 1536-well | Coagulation factor XII (Homo sapiens), P00748 | purified FXIIa, Boc-QGR-AMC fluorogenic substrate, 2 h | inhibition, % at 5 µM | 0.3% of 220,000 active; in the data active means inhibition above about 40%;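 further: 0% = enzyme with no compound and 100% = blank without enzyme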
EP2 mod: EP2 receptor modulators, cAMP readout, primary screen, cell-based, HTRF cAMP, PGE2 stimulation; Prostaglandin E2 receptor EP2 subtype (Homo sapiens), P43116; EP2-expressing cells, cAMP HTRF FRET, PGE2 co-stimulation; induction, % at 25 µM; 0.83% of 260,000 active; AID 940, 2007;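 active means compounds whose cAMP rise, as percent of the full-agonist control response, exceeds 60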;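 further: rat C6 glioma line stably carrying human EP2 under a CMV promoter; the protocol text gives 20 µM as final concentration; 100% = response of wells given 1 µM PGE2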
Thrombin inh: human alpha-thrombin inhibitors, primary screen, counter-screen for coagulation protease inhibitor project, biochemical, 1536-well, fluorogenic AMC substrate. Prothrombin (Homo sapiens), P00734. Boc-VPR-AMC fluorogenic substrate cleavage. inhibition, % at 5 µM. 0.26% of 220,000 active;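 active means inhibition at or above 40%; inactive means inhibition below 40%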;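 further: 0% = enzyme with no compound and 100% = wells without enzyme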
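Material: human alpha-thrombin enzyme / Medium: pH 7.5 Tris (50 mM) with NaCl 150 mM, Tween 20 0.05% / Compound: single-point dosing at 5 µM, 0.2% DMSO / Incubation: enzyme reaction carried out at room temperature / Detection: AMC fluorescence, 355/460 nm / Read-out basis: percent inhibition scaled between no-compound controls and no-enzyme blanks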
EP2 antag: human EP2 receptor antagonists, primary screen, TR-FRET cAMP, C6 glioma cells. 0.52% of 260,000 active. AID 1422, 2008. inhibition, % at 25 µM. Prostaglandin E2 receptor EP2 subtype (Homo sapiens), P43116. C6 glioma cells expressing human EP2; cells stimulated with saturating PGE2;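 active means percent inhibition above 40 after rounding to a whole number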;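 further: rat C6 glioma host cells with rolipram phosphodiesterase inhibitor present; the protocol text gives 20 µM as final concentration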
An asterisk follows results filed as active; . = not tested or not shown; ! = repeats disagree. A selection: hits, their analogues and other compounds. The true share with any hit is near 2.1%.

SMILES	FXIa inh 1536	hK5 inh	FXIIa inh 1536	EP2 mod	Thrombin inh	EP2 antag
CSc1ccccc1-c1n[nH]c(=S)o1	-1.0	2.9	9.6	38.4	-7.9	46.4*
CC(C)C(=O)c1ccc(O)c(O)c1	1.4	-2.9	3.1	11.4	-5.9	6.3
COc1ccc2[nH]c(=O)c(CN(CCN(C)C)C(=S)Nc3cccc(C)c3)cc2c1	.	.	.	-73.8	.	12.6
O=c1oc2c3c4c(cc2s1)CCCN4CCC3	3.9	-3.3	20.1	73.4*	2.0	3.5
CCOC(=O)c1nn(-c2ccc(OC)cc2)c(=O)c(C#N)c1C	.	.	.	-33.0	.	73.6*
CSc1nc(SCC(=O)O)c2sc3nc(-c4ccccc4)c4c(c3c2n1)CCC4	3.5	1.9	12.5	61.2*	-3.3	9.9
CCN(CC)CCN(Cc1cc2c(C)ccc(C)c2[nH]c1=O)C(=S)NCC1CCCO1 (stereo not given)	.	.	.	-46.2	.	5.5
C=C[C@]1(C)C[C@H](OC(=O)CO)[C@]2(C)C3C(=O)CC[C@]3(CC[C@H]2C)[C@H](C)[C@H]1O (stereo not given in full)	.	.	.	-8.9	.	56.0*
CCc1nnc(NS(=O)(=O)c2ccc(NC(=S)NC(=O)/C=C/c3ccc(F)cc3)cc2)s1	6.9	-6.9	0.6	-11.4	-8.1	133.1*
COc1cc(C(N)=O)cc(Cl)c1OC	20.0	33.8	46.6*	-1.9	2.2	0.6
Cc1ccc(N(CC(O)CN2C(=O)NC(C)(C)C2=O)S(=O)(=O)c2ccc(C)cc2)cc1 (stereo not given)	34.4	31.2	49.2*	11.9	12.0	7.6
CCNc1nc(SC(C)C(=O)OC)nc(N2CCOCC2)n1 (stereo not given)	-4.7	115.4*	-1.6	31.3	-1.0	10.5
O=C(NCCc1ccc2c(c1)OCCO2)c1cc(F)cc(F)c1	0.1	-9.5	10.1	-2.5	-11.9	15.0
COc1ccc(OC)c(CN(Cc2cnc(N(C)C)nc2)CC2CCCO2)c1 (stereo not given)	.	.	.	-8.9	.	10.2
O=C(OCCNC(=O)c1cc2ccccc2oc1=O)c1cccnc1	-0.7	3.3	11.7	64.3*	0.1	9.5
CC1(C)N([O-])c2cc([N+](=O)[O-])ccc2[N+]1=O	2.5	0.3	12.5	-44.9	1.9	86.8*
COc1cc(C(=O)NCCNc2nc(C)nc3sc4c(c23)CCCC4)cc(OC)c1OC	.	.	.	-5.2	.	10.4
Cc1ccc(NCc2cccnc2)c(Br)c1	13.3	46.7*	18.7	28.0	13.4	10.7
CCC(Sc1nc(-c2ccccc2)c(C#N)c(=O)[nH]1)C(=O)Nc1ccc2ccccc2c1 (stereo not given)	.	.	.	11.3	.	5.9
N/C(=N\OCc1ccccc1)c1nonc1N	0.2	-7.3	4.5	22.3	-0.4	6.7
CCCCNc1nc(-c2ccccc2)cc(C(F)(F)F)c1C(N)=O	5.2	-6.8	12.4	64.2*	-7.5	11.8
COc1ccccc1NC(=O)c1ccc(NC(=O)CN(C)Cc2ccccc2F)cc1	3.0	3.5	9.5	-54.1	-2.8	1.3
COc1ccccc1NS(=O)(=O)c1ccc(O)c(C(N)=O)c1	1.1	-10.7	11.2	11.7	-1.1	10.5
CCOC(=O)N1CC=C2C(C#N)=C(N)C(C#N)(C#N)C(Cc3ccccc3)C2C1 (stereo not given)	.	.	.	22.6	.	8.4
COC(=O)c1c(NC(=O)c2cccc(Cl)c2)sc(C(=O)Nc2cccc(OC)c2)c1C	.	.	.	-9.8	.	7.7
SMILES	FXIa inh 1536	hK5 inh	FXIIa inh 1536	EP2 mod	Thrombin inh	EP2 antag
CCOC(=O)COc1ccccc1/C=C\[N+](=O)[O-]	-5.6	-4.1	1.1	-64.0	-2.1	91.7*
Cc1ccc(-c2cc(C(=O)Nc3ccc(S(=O)(=O)Nc4cc(C)on4)cc3)c3ccccc3n2)c(C)c1	6.2	7.0	72.2*	39.2	3.2	12.0
CC(=O)C1=C(C)NC(SCSc2ccccc2)=C(C#N)C1c1cccnc1 (stereo not given)	-19.0	3.1	-12.9	13.9	-2.8	8.6
CCCN(CCC)S(=O)(=O)c1ccc(C(=O)NNc2nc(-c3ccccc3)c3cc(Br)ccc3n2)cc1	65.6*	-67.9	9.7	37.7	2.9	5.3
N#C/C(=C\C1CC=CCC1)c1nc2ccccc2[nH]1 (stereo not given)	3.9	-2.5	9.9	-47.5	1.4	21.5
Cn1ncc(S(=O)(=O)Cc2ccccc2)c(Cl)c1=O	12.0	1.3	4.2	-33.0	0.1	88.8*
c1ccc([P+](CC[P+](c2ccccc2)(c2ccccc2)c2ccccc2)(c2ccccc2)c2ccccc2)cc1	.	.	.	18.4	.	45.1*
COc1cc(CN2C[C@@H]3CCCN3C[C@H]2Cc2ccccc2)cc(OC)c1OC	.	.	.	0.1	.	7.0
O=C1/C(=C/c2ccncc2)CCc2ccccc21	3.4	2.9	14.8	-15.5	5.8	1.6
COc1ccc(C(=O)[C@H](Br)[C@H](Br)C(=O)O)cc1	.	.	.	-15.7	.	41.5*
CCOC(=O)CNC(=O)Cc1ccc(OC)cc1	19.2	25.4	42.7*	17.5	11.8	4.7
Cc1ccccc1S(=O)(=O)Nc1nc2ccccc2nc1N1CCc2ccccc2C1	-1.3	-10.8	-4.3	60.6*	-7.8	12.5
O=C(Nc1cc(Cl)ccc1N1CCOCC1)c1cc2ccccc2o1	.	.	.	81.5*	.	9.7
O=C1Nc2c(c(=O)[nH]c(=O)n2-c2ccccc2)C1(Nc1ncccn1)C(F)(F)F (stereo not given)	15.1	155.8*	31.7	15.6	12.5	8.5
COc1ccc(C(=O)Nc2nc(-c3ccc4c(c3)CCN4S(C)(=O)=O)cs2)cc1	.	.	.	-40.3	.	6.7
COCCNC(=O)Cn1nnc(-c2ccccc2)n1	.	.	.	1.1	.	10.6
COc1ccc(C(=O)N2CCC(C(=O)Nc3cccc4ccccc34)CC2)cc1OC	.	.	.	-52.1	.	8.3
COc1ccc(C(=O)N2c3ccccc3C=CC2C#N)cc1 (stereo not given)	-3.4	-10.8	12.6	13.6	-14.2	5.2
CCOc1ccc(Cc2nccc3cc(OCC)c(OCC)cc23)cc1OCC	.	.	.	46.5	.	5.7
O=[N+]([O-])c1cccc(C(=Nc2ccccc2Cl)NO)c1	4.9	-23.0	7.5	-3.4	-5.6	8.6
Cc1ccc(/C=N\Nc2nc3ccc(Cl)cc3[nH]2)o1	19.7	-79.0	51.7*	-39.4	4.1	18.4
Cc1ccc(S(=O)(=O)N2CCC(C(=O)Nc3nnc(-c4ccco4)s3)CC2)cc1	-7.8	-13.9	-12.4	-2.6	-3.2	46.0*!
Cc1cc(C)c2[nH]c(=O)c(CN(CCN(C)C)C(=S)NCC3CCCO3)cc2c1 (stereo not given)	.	.	.	-31.8	.	13.2
